Measured values taken from ChEMBL document CHEMBL4316598, “Synthesis, antiproliferative and apoptosis induction potential activities of novel bis(indolyl)hydrazide-hydrazone derivatives” (Bioorg Med Chem, 2019).
Converted amounts (≈) assume the structure as drawn. The source made the active and inactive calls. The calls are words filed in the database; no cut-off is given here.

What was measured:
MDA-MB-231 = experiment: Cytotoxicity against human MDA-MB-231 cells assessed as reduction in cell viability after 4 hrs by MTT assay; type: functional, cell-based; settings: MDA-MB-231, 4 h
How it was run: (§1)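 MTT: 10,000–20,000 cells/well attached for 16 h, then washed twice with serum-free RPMI. Treated with 1–200 µM for 4 h, 3 parallel runs per concentration. MTT added for 2 h; medium partly removed and isopropanol added. A590 read. Viability = (A treated − A doxorubicin)/(A medium − A doxorubicin)×100. Mean of three experiments, triplicate wells each.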

HEK293 = experiment: Cytotoxicity against HEK293 cells assessed as reduction in cell viability after 4 hrs by MTT assay; type: cell-based, Homo sapiens; how it was run: as §1
A549 = experiment: Cytotoxicity against human A549 cells assessed as reduction in cell viability after 4 hrs by MTT assay; type: functional, cell-based; how it was run: as §1
HeLa [1] = experiment: Cytotoxicity against human HeLa cells assessed as reduction in cell viability after 4 hrs by MTT assay; type: functional, cell-based; how it was run: as §1
MCF7 [2] = experiment: Cytotoxicity against human MCF7 cells assessed as reduction in cell viability after 4 hrs by MTT assay; type: functional, cell-based; how it was run: as §1
DU-145 = experiment: Antiproliferative activity against human DU145 cells by MTS assay; type: functional, cell-based
HeLa [3] = experiment: Induction of caspase-dependent apoptosis in human HeLa cells assessed as activation of caspase-3 at 3 uM after 24 hrs by Western blot analysis; type: functional, cell-based
How it was run: (§2)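 Cleaved caspase-3 immunoblot. Cells were exposed at 1, 3 and 5 µM for 24 h at 37 °C, with paclitaxel 3 µM as positive control. Lysis was in ice-cold Triton X-100 buffer, and protein was measured by BCA. Lysates were separated by electrophoresis, transferred to nitrocellulose and blocked in milk. Primary antibody was applied overnight at 4 °C and secondary for 1 h at 28 °C. Detection was by enhanced chemiluminescence.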

MCF7 [4] = experiment: Induction of caspase-dependent apoptosis in human MCF7 cells assessed as activation of caspase-3 at 3 uM after 24 hrs by Western blot analysis; type: functional, cell-based; how it was run: as §2
SCC-25 = experiment: Cytotoxicity against human SCC25 cells assessed as reduction in cell viability after 4 hrs by MTT assay; type: functional, cell-based; settings: SCC-25, 4 h
Detroit 562 = experiment: Cytotoxicity against human Detroit 562 cells assessed as reduction in cell viability after 4 hrs by MTT assay; type: functional, cell-based; settings: Detroit 562, 4 h
[5] = Cytotoxicity against human SW680 cells assessed as reduction in cell viability after 4 hrs by MTT assay; type: functional, cell-based
FaDu = experiment: Cytotoxicity against human FADU cells assessed as reduction in cell viability after 4 hrs by MTT assay; type: functional, cell-based
[6] = Homo sapiens, A549, 4 h, read-out: IC50
[7] = Homo sapiens, MCF7, 4 h, read-out: IC50
[8] = Homo sapiens, HeLa, 4 h, read-out: IC50

Compound	IC50 (MDA-MB-231) [µM]	IC50 (HEK293; hek293)	IC50 (A549; [6]) [µM]	IC50 (HeLa [1]; hela)	IC50 (MCF7 [2]; [7]) [µM]	IC50 (HeLa [1]; [8]) [µM]	IC50 (MCF7 [2]; mcf7)	further results
Cn1cc(/C=N\NC(=O)c2cn(C)c3ccccc23)c2ccccc21	18.9	Non-Toxic	19	Not Active	31.3	–	–	–
O=C(N/C=C/c1c[nH]c2ccccc12)C(=O)c1c[nH]c2ccccc12	–	–	–	–	–	–	–	IC50 (DU-145): 7.6 µg/mL (≈ 23.1 µM)
CC(=O)O[C@H]1C(=O)[C@@]2(C)[C@H]([C@H](OC(=O)c3ccccc3)[C@]3(O)C[C@H](OC(=O)[C@H](O)[C@@H](NC(=O)c4ccccc4)c4ccccc4)C(C)=C1C3(C)C)[C@]1(OC(C)=O)CO[C@@H]1C[C@@H]2O	–	–	–	–	–	–	–	Activity (HeLa [3]): Active; Activity (MCF7 [4]): Active
COc1cccc2c1C(=O)c1c(O)c3c(c(O)c1C2=O)C[C@@](O)(C(=O)CO)C[C@@H]3O[C@H]1C[C@H](N)[C@H](O)[C@H](C)O1 [DOXORUBICIN]	3.1	–	0.89 to 2.11	–	0.23 to 0.98	0.36 to 1.09	–	IC50 (SCC-25): 2.24 µM; IC50 (Detroit 562): 1.26 µM; IC50 (HEK293; Homo sapiens, HEK293, 4 h, read-out: IC50): > 200 µM; IC50 [5]: 1.2 µM; IC50 (FaDu): 0.68 µM
COc1ccc2[nH]cc(/C=N\NC(=O)c3cn(C)c4ccc(Br)cc34)c2c1	22.7	Non-Toxic	12.8	–	–	14.2	Not Active	–
Cn1cc(C(=O)N/N=C\c2c[nH]c3ccccc23)c2cc(Br)ccc21	14.2	Non-Toxic	–	Not Active	–	–	Not Active	IC50 (A549; a549): Not Active
